Laboratory results from ChEMBL document CHEMBL2062381, “Synthesis and in vitro evaluation of new chloroquine-chalcone hybrids against chloroquine-resistant strain of Plasmodium falciparum” (Bioorg Med Chem Lett, 2012).
Converted amounts (≈) assume the structure as drawn.

Assays:
[1] = test system: Plasmodium yoelii; experiment: Inhibition of beta hematin formation in Plasmodium yoelii infected swiss mouse RBC after 16 hrs; format: functional, organism-based
How it was run: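 Source material was plasma from male Swiss mice (15–20 g) inoculated with 1 × 10⁵ P. yoelii-infected RBCs. Blood was taken by cardiac puncture at 50% parasitemia into 2.0% citrate and centrifuged. The 1.0 mL mix held 100 mM sodium acetate pH 5.1, plasma, hemin substrate and compound at […]. It ran in triplicate for 16 h at 37 °C with rotary shaking. The washed β-hematin pellet was dissolved in NaOH and read at 400 nm. IC50 came from nonlinear regression.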

[2] = test system: Plasmodium falciparum; experiment: Antimalarial activity against chloroquine-resistant Plasmodium falciparum K1 after 72 hrs by SYBR Green-I based fluorescence assay; format: functional, organism-based
How it was run: (§1)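 Asynchronous culture (>80% rings), 1.0% parasitized cell suspension at 0.8% parasitaemia, exposed to twofold serial dilutions of compound (DMSO stock 5 mg/mL). Incubated 72 h at 37 °C under 5% CO₂ in air. Lysis buffer with SYBR Green I added, then 1 h at 37 °C. Fluorescence read at 485/530 nm. IC₅₀ from logit regression of dose-response curves. Mean of three experiments in triplicate.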

[3] = Selectivity index, ratio of IC50 for african green monkey Vero cells to IC50 for Plasmodium falciparum; format: toxicity, cell-based; conditions: read-out: Ratio IC50
How it was run: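 SI = CC50/IC50. CC50 was measured in Vero monkey kidney cells (C1008) by MTT after 72 h exposure to compound dilutions, using nonlinear regression. IC50 came from a 72 h SYBR Green I fluorescence assay in P. falciparum (1.0% parasitized cells, 0.8% parasitaemia, mostly ring stages, 37 °C, 5% CO2). Those values came from logit regression.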

[4] = test system: Plasmodium falciparum; experiment: Antimalarial activity against chloroquine-susceptible Plasmodium falciparum 3D7 after 72 hrs by SYBR Green-I based fluorescence assay; format: functional, organism-based; conditions: 3D7, 72 h; how it was run: as §1
[5] = Inhibition of hydrogen peroxide-mediated hemin decomposition assessed as remaining hemin level at 20 uM after 30 mins by […] (reference value: 43%); format: functional
How it was run: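 Hemin (in 0.1 N NaOH) was mixed with BSA in 0.2 M sodium acetate pH 5.1 and compound, then equilibrated for 10 min at room temperature. The reaction was started with 20 mM H2O2 and ran 30 min at room temperature. Read-out was the decrease in Soret absorbance at 405 nm, reported as % hemin remaining. Controls used water instead of H2O2. Data are the mean of three experiments in triplicate.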

[6] = Plasmodium falciparum, K1, 72 h, read-out: IC50

| Compound | IC50 [1] | IC50 [2, 6] | selectivity ratio [3] | IC50 [4] | Activity [5] | IC50 [2] |
| --- | --- | --- | --- | --- | --- | --- |
| O=C(COc1ccc(/C=N/Nc2ccnc3cc(Cl)ccc23)cc1)c1ccc(Cl)cc1 | 16.4 µg/mL (≈ 36.4 µM) | 126 nM | 800 | 36.7 nM |  |  |
| COc1ccc(OC)c(/C=C(\Oc2ccc(/C=N/Nc3ccnc4cc(Cl)ccc34)cc2)C(=O)c2ccc(Cl)cc2)c1 | 25 µg/mL (≈ 41.8 µM) | 125 nM | 669 | 250 nM |  |  |
| COc1ccc(/C=C(\Oc2ccc(/C=N/Nc3ccnc4cc(Cl)ccc34)cc2)C(=O)c2ccc(Cl)cc2)cc1OC | 3.46 µg/mL (≈ 5.78 µM) | 97.8 nM | 1440 | 84 nM | 59% |  |
| Cc1ccc(/C=C(\Oc2ccc(/C=N/Nc3ccnc4cc(Cl)ccc34)cc2)C(=O)c2ccc(Cl)cc2)cc1 | 5.58 µg/mL (≈ 10.1 µM) | 97.9 nM | 1620 | 112 nM |  |  |
| O=C(/C(=C/c1ccc(F)cc1)Oc1ccc(/C=N/Nc2ccnc3cc(Cl)ccc23)cc1)c1ccc(Cl)cc1 | 15.6 µg/mL (≈ 28 µM) | 102 nM | 6200 | 29.1 nM |  |  |
| COc1ccc(/C=C(\Oc2ccc(/C=N/Nc3ccnc4cc(Cl)ccc34)cc2)C(=O)c2ccc(Cl)cc2)cc1 | 17.6 µg/mL (≈ 31 µM) | 96.9 nM | 2050 | 48.1 nM |  |  |
| O=C(/C(=C/c1ccc([N+](=O)[O-])cc1)Oc1ccc(/C=N/Nc2ccnc3cc(Cl)ccc23)cc1)c1ccc(Cl)cc1 | 12.8 µg/mL (≈ 21.9 µM) |  |  | > 500 nM |  | Not Active |
| COc1cc(/C=C(\Oc2ccc(/C=N/Nc3ccnc4cc(Cl)ccc34)cc2)C(=O)c2ccc(Cl)cc2)cc(OC)c1OC | 10.8 µg/mL (≈ 17.2 µM) | 123 nM | 970 | 95.3 nM |  |  |
| COc1cc(OC)c(OC)cc1/C=C(\Oc1ccc(/C=N/Nc2ccnc3cc(Cl)ccc23)cc1)C(=O)c1ccc(Cl)cc1 | 10.6 µg/mL (≈ 16.9 µM) | 89.5 nM | 728 | 90.5 nM |  |  |
| CCN(CC)CCCC(C)Nc1ccnc2cc(Cl)ccc12 (configuration not stated) [CHLOROQUINE] | 3.75 µg/mL (≈ 11.7 µM) |  |  |  | 65% |  |
| O=C(/C(=C/c1ccccc1)Oc1ccc(/C=N/Nc2ccnc3cc(Cl)ccc23)cc1)c1ccc(Cl)cc1 | 5.66 µg/mL (≈ 10.5 µM) | 110 nM | 2360 | 78.8 nM |  |  |
| O=C(/C(=C/c1ccc(Cl)cc1Cl)Oc1ccc(/C=N/Nc2ccnc3cc(Cl)ccc23)cc1)c1ccc(Cl)cc1 | 5.91 µg/mL (≈ 9.73 µM) |  | 560 | 295 nM |  | Not Active |
| O=C(/C(=C/c1cccc([N+](=O)[O-])c1)Oc1ccc(/C=N/Nc2ccnc3cc(Cl)ccc23)cc1)c1ccc(Cl)cc1 | 5.72 µg/mL (≈ 9.8 µM) | 315 nM | 1340 | 128 nM |  |  |
| O=C(/C(=C/c1ccoc1)Oc1ccc(/C=N/Nc2ccnc3cc(Cl)ccc23)cc1)c1ccc(Cl)cc1 | 3.74 µg/mL (≈ 7.08 µM) | 115 nM | 962 | 57.3 nM | 53% |  |
| O=C(/C(=C/c1ccc(F)cc1F)Oc1ccc(/C=N/Nc2ccnc3cc(Cl)ccc23)cc1)c1ccc(Cl)cc1 |  | 170 nM | 1040 | 139 nM |  |  |
| O=C(/C(=C/c1ccc(Cl)cc1)Oc1ccc(/C=N/Nc2ccnc3cc(Cl)ccc23)cc1)c1ccc(Cl)cc1 | 8.38 µg/mL (≈ 14.6 µM) | 199 nM | 1210 | 145 nM |  |  |
| COc1ccc(/C=C(\Oc2ccc(/C=N/Nc3ccnc4cc(Cl)ccc34)cc2)C(=O)c2ccc(Cl)cc2)c(OC)c1OC | 3.52 µg/mL (≈ 5.6 µM) | 82.9 nM | 837 | 124 nM | 63% |  |
